Results: ChEMBL document CHEMBL4033716, “The impact of the halogen bonding on D2 and 5-HT1A/5-HT7 receptor activity of azinesulfonamides of 4-[(2-ethyl)piperidinyl-1-yl]phenylpiperazines with antipsychotic and antidepressant properties” (Bioorg Med Chem, 2017)
Active and inactive are the calls of the source. The rule behind the calls is not given here.

How the values were obtained:
D(2) dopamine receptor [1] = biological target: T1, D(2) dopamine receptor (Homo sapiens, UniProt P14416); experiment: Displacement of [3H]-Raclopride from human dopamine D2L receptor expressed in HEK293 cell membranes after 1 hr by microbeta liquid scintillation counting analysis
T1 sequence (P14416 whole entry): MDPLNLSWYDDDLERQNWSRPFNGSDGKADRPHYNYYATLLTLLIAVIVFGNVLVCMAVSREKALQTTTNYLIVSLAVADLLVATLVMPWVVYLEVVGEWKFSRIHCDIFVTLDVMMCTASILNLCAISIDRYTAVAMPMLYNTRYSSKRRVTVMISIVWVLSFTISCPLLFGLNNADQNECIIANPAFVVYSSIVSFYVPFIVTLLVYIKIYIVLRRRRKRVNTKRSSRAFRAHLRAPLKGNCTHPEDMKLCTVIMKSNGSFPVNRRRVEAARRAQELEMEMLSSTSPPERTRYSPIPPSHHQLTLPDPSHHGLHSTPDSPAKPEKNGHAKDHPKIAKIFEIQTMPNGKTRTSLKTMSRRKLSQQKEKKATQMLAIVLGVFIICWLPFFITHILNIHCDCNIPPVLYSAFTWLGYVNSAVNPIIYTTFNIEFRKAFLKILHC
Method in brief: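 HEK293 membranes expressing human D2L. Incubated 1 h at 37°C, rapid filtration. 1 µM (+)butaclamol defined nonspecific binding. Triplicates at 7–8 concentrations, 10⁻¹¹–10⁻⁴ M. Ki via Cheng-Prusoff, ≥3 experiments.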

[2] = biological target: T2, 5-hydroxytryptamine receptor 1A (Homo sapiens, UniProt P08908); experiment: Displacement of [3H]-8-OH-DPAT from human 5-HT1A receptor expressed in HEK293 cell membranes after 1 hr by microbeta liquid scintillation counting analysis
T2 sequence (P08908 whole entry): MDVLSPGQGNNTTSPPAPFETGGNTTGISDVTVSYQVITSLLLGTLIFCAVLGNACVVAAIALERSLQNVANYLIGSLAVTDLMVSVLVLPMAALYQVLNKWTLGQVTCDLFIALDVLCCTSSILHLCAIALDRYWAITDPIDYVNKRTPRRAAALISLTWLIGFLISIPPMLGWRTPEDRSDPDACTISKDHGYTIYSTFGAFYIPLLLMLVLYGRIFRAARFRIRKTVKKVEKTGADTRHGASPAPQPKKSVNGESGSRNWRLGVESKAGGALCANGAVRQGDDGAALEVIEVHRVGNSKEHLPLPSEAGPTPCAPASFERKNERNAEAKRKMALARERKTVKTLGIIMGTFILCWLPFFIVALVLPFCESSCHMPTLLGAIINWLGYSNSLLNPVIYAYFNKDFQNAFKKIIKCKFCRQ
Method in brief: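 HEK293 membranes with stably expressed human 5-HT1A, washed by two 35 000 g spins. Buffer 50 mM Tris-HCl, 0.1 mM EDTA, 4 mM MgCl₂, 10 μM pargyline, 0.1% ascorbate. Incubated 1 h at room temperature, then rapid filtration. 10 µM 5-HT defined nonspecific binding. Tested in triplicate over 10⁻¹¹–10⁻⁴ M (7–8 concentrations). Ki via Cheng-Prusoff, mean of ≥3 experiments.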

[3] = biological target: 5-hydroxytryptamine receptor 2A (Homo sapiens, UniProt P28223); experiment: Displacement of [3H]-Ketanserin from human 5-HT2A receptor expressed in HEK293 cell membranes after 1 hr by microbeta liquid scintillation counting analysis
5-hydroxytryptamine receptor 2A, sequence (P28223 whole entry): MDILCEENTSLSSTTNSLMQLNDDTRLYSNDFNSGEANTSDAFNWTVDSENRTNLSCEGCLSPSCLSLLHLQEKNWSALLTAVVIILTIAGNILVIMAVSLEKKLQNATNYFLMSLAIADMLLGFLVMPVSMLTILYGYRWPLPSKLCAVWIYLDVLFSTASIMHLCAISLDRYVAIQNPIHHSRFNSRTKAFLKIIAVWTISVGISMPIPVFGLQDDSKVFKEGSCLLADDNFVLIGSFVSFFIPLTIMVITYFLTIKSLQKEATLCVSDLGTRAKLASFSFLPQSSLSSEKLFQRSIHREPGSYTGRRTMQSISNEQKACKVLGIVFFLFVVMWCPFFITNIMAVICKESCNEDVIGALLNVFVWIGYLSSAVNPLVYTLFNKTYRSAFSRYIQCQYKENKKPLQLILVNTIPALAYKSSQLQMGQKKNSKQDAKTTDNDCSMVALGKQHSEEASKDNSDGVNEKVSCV
Method in brief: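 Competition binding on membranes from HEK293 cells stably expressing human 5-HT2A, prepared by homogenization and two 35 000 g centrifugations. Incubated 1 h at 37°C, then filtered and counted. Triplicate points at 7–8 concentrations, 10⁻¹¹–10⁻⁴ M. Ki from Cheng-Prusoff, ≥3 separate experiments.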

[4] = biological target: 5-hydroxytryptamine receptor 6 (Homo sapiens, UniProt P50406); experiment: Displacement of [3H]-LSD from human 5-HT6 receptor expressed in HEK293 cell membranes after 1 hr by microbeta liquid scintillation counting analysis
5-hydroxytryptamine receptor 6, sequence (P50406 whole entry): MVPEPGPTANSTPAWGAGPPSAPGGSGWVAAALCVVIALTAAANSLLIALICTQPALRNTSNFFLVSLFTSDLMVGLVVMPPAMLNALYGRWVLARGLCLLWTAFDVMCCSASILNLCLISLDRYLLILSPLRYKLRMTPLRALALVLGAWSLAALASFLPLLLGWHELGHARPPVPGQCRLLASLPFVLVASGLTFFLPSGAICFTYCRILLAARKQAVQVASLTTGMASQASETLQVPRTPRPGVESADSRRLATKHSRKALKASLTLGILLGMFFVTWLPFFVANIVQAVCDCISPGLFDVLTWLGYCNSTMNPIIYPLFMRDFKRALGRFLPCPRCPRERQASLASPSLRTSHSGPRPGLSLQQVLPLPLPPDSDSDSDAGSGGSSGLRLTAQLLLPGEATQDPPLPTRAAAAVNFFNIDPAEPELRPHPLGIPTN
Method in brief: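 Human 5-HT6 stably expressed in HEK293; cell membranes washed by two 35 000 g spins. Buffer 50 mM Tris-HCl, 0.5 mM EDTA, 4 mM MgCl₂. Incubated 1 h at 37°C, filtered. Nonspecific binding with 10 µM methiothepine. 7–8 concentrations (10⁻¹¹–10⁻⁴ M) in triplicate. Ki by Cheng-Prusoff, ≥3 experiments.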

[5] = biological target: T3, 5-hydroxytryptamine receptor 7 (Homo sapiens, UniProt P34969); experiment: Displacement of [3H]-5-CT from human 5-HT7 receptor expressed in HEK293 cell membranes after 1 hr by microbeta liquid scintillation counting analysis
T3 sequence (P34969 whole entry): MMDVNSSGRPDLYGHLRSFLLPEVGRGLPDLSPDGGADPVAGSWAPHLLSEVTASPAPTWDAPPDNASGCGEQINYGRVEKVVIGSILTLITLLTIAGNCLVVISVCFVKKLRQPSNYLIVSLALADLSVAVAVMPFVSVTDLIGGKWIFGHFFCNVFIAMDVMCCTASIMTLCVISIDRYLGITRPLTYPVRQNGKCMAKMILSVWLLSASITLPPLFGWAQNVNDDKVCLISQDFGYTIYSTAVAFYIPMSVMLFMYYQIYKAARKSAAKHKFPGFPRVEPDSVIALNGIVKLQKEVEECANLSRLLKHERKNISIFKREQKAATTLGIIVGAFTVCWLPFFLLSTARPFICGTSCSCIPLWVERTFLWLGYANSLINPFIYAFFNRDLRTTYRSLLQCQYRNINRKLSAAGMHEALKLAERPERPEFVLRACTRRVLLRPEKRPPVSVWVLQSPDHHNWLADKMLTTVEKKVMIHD
Method in brief: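 Membranes from HEK293 pellets stably expressing human 5-HT7b, homogenized and centrifuged twice at 35 000 g (4°C) with 15 min 37°C incubation between. Buffer 50 mM Tris-HCl, 4 mM MgCl₂, 10 μM pargyline, 0.1% ascorbate. Incubated 1 h at 37°C, then filtered. Nonspecific binding defined with 10 µM 5-HT. Triplicates at 7–8 concentrations (10⁻¹¹–10⁻⁴ M). Ki by Cheng-Prusoff, ≥3 experiments.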

D(2) dopamine receptor [6] = biological target: T1, D(2) dopamine receptor; experiment: Antagonist activity at human dopamine D2 receptor expressed in HEK293 cells at 1 uM assessed as inhibition of dopamine-induced cAMP production; assay type: functional, cell-based
Method in brief: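 Cellular cAMP antagonist assay run by a contract lab on HEK293 cells stably expressing human D2 receptor. Compound tested at 10⁻⁶ M. Result given as % inhibition of the control agonist response to dopamine 30 nM.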

[7] = biological target: T4, 5-hydroxytryptamine receptor 1A (Homo sapiens) (UniProt P08908); experiment: Antagonist activity at human 5-HT1A receptor expressed in HEK293 cells assessed as inhibition of 8-OH-DPAT-induced cAMP production at 1 uM by fluorescence assay; assay type: functional, cell-based
T4 sequence (whole entry): T2 sequence (P08908 whole entry)
Method in brief: (§1)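 Cellular cAMP functional antagonist assay run by a contract lab. Human 5-HT7 receptor was stably expressed in CHO cells, and human 5-HT1A in HEK293 cells. Read-out was % inhibition of the control agonist response.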

[8] = biological target: T3, 5-hydroxytryptamine receptor 7; experiment: Antagonist activity at human 5-HT7 receptor expressed in CHOK1 cells assessed as inhibition of serotonin-induced cAMP production at 1 uM after 30 mins by HTRF assay; assay type: functional, cell-based; method in brief: as §1
Mus musculus [9] = experiment: Antipsychotic activity in CD-1 mouse assessed as inhibition of MK-801-induced hyperlocomotor activity at 10 to 20 mg/kg, ip pretreated with MK-801 for 15 mins followed by compound administration for 60 mins; assay type: functional, organism-based
Method in brief: (§2)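 Male CD-1 mice, tested in the light phase, observer blind. Test compounds i.p. 60 min and MK-801 i.p. 15 min before testing, in distilled water at 10 ml/kg; vehicle controls. After 30 min cage habituation, ambulation recorded by activity monitor for 1 h in 5-min bins. 8–10 animals/group; mean ± SEM, one-way ANOVA with Bonferroni test.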

Mus musculus [10] = experiment: Antidepressant-like activity in Swiss albino mouse assessed as decrease in immobility time at 0.625 mg/kg measured last 4 mins of 6 mins test by forced swim test relative to control; assay type: functional; design: scale not given: the % may be the effect or the level left
Method in brief: (§3)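 Male Swiss albino mice (22–26 g), used once, observer blind. Drugs dissolved in distilled water, given i.p. at 10 ml/kg: test compounds 60 min, citalopram 30 min before testing; controls got vehicle. Mice placed 6 min in a cylinder with 10 cm water at 23–25°C; immobility scored over the last 4 min. 7–12 mice/group; one-way ANOVA then Bonferroni.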

Mus musculus [11] = experiment: Antipsychotic activity in CD-1 mouse assessed as inhibition of MK-801-induced hyperlocomotor activity administered ip pretreated with MK-801 for 15 mins followed by compound treatment for 60 mins; assay type: functional; settings: CD-1, ip, read-out: MED; method in brief: as §2
Mus musculus [12] = experiment: Antidepressant-like activity in Swiss albino mouse assessed as decrease in immobility time administered ip for 30 mins measured last 4 mins of 6 mins test by forced swim test relative to control; assay type: functional; settings: read-out: MED; method in brief: as §3
Mus musculus [13] = experiment: Antipsychotic activity in CD-1 mouse assessed as inhibition of MK-801-induced hyperlocomotor activity at 30 mg/kg, ip pretreated with MK-801 for 15 mins followed by compound administration for 60 mins; assay type: functional, organism-based; method in brief: as §2
Mus musculus [14] = experiment: Antidepressant-like activity in Swiss albino mouse assessed as decrease in immobility time at 1.25 mg/kg, ip measured last 4 mins of 6 mins test by forced swim test relative to control; assay type: functional; design: scale not given: the % may be the effect or the level left; method in brief: as §3
Mus musculus [15] = experiment: Antidepressant-like activity in Swiss albino mouse assessed as decrease in immobility time at 2.5 mg/kg, ip measured last 4 mins of 6 mins test by forced swim test relative to control; assay type: functional; design: scale not given: the % may be the effect or the level left; method in brief: as §3
Mus musculus [16] = experiment: Antidepressant-like activity in Swiss albino mouse assessed as decrease in immobility time at 1.25 mg/kg, ip for 30 mins measured last 4 mins of 6 mins test by forced swim test relative to control; assay type: functional; design: scale not given: the % may be the effect or the level left; method in brief: as §3
Mus musculus [17] = experiment: Antipsychotic activity in CD-1 mouse assessed as inhibition of dizocilpine-induced hyperlocomotor activity at 0.5 mg/kg, ip pretreated with dizocilpine for 15 mins followed by compound administration for 60 mins; assay type: functional, organism-based; method in brief: as §2
Mus musculus [18] = experiment: Antipsychotic activity in CD-1 mouse assessed as inhibition of MK-801-induced hyperlocomotor activity at 5 to 20 mg/kg, ip pretreated with MK-801 for 15 mins followed by compound administration for 60 mins; assay type: functional, organism-based; method in brief: as §2
Mus musculus [19] = experiment: Antipsychotic activity in CD-1 mouse assessed as inhibition of MK-801-induced hyperlocomotor activity at 2.5 to 30 mg/kg, ip pretreated with MK-801 for 15 mins followed by compound administration for 60 mins; assay type: functional, organism-based; method in brief: as §2

Compound	Ki (D(2) dopamine receptor [1]) [nM]	Ki [2] [nM]	Ki [3] [nM]	Ki [4] [nM]	Ki [5] [nM]	further results
O=S(=O)(c1cccc2ncccc12)N1CCC(CCN2CCN(c3cccc(C(F)(F)F)c3)CC2)CC1	149	40	530	640	56	
O=S(=O)(c1cccc2ncccc12)N1CCC(CCN2CCN(c3ccc(Cl)cc3)CC2)CC1	141	740	152	1020	37	
O=S(=O)(c1cncc2ccccc12)N1CCC(CCN2CCN(c3cccc(C(F)(F)F)c3)CC2)CC1	148	30	161	1020	52	
O=S(=O)(c1cccc2ncccc12)N1CCC(CCN2CCN(c3cccc(Cl)c3Cl)CC2)CC1	36	45	286	401	55	inhibition (D(2) dopamine receptor [6]): 88%; inhibition [7]: 63%; inhibition [8]: 69%; inhibition (Mus musculus [9]): Active; Activity (Mus musculus [10]): 23%; minimal effective dose (Mus musculus [11]): 10 mg/kg; minimal effective dose (Mus musculus [12]; in the assay text read “for 60 mins” for “for 30 mins”): 0.625 mg/kg
O=S(=O)(c1cncc2ccccc12)N1CCC(CCN2CCN(c3cccc(Cl)c3)CC2)CC1	37	32	157	1190	18	inhibition (D(2) dopamine receptor [6]): 85%; inhibition [7]: 69%; inhibition [8]: 73%; inhibition (Mus musculus [13]): Active; Activity (Mus musculus [14]): 36%; Activity (Mus musculus [15]): 32%
O=S(=O)(c1cncc2ccccc12)N1CCC(CCN2CCN(c3ccccc3)CC2)CC1	1220	543	410	2410	174	
CN(C)CCCC1(c2ccc(F)cc2)OCc2cc(C#N)ccc21 (configuration not stated) [CITALOPRAM]						Activity (Mus musculus [16]): 28%
O=S(=O)(c1cccc2ncccc12)N1CCC(CCN2CCN(c3ccc(F)cc3)CC2)CC1	223	759	139	1460	29	
O=C1CCc2ccc(OCCCCN3CCN(c4cccc(Cl)c4Cl)CC3)cc2N1						inhibition (Mus musculus [17]): Active
O=S(=O)(c1cccc2ncccc12)N1CCC(CCN2CCN(c3cccc(F)c3)CC2)CC1	1820	609	665	8280	165	
O=S(=O)(c1cncc2ccccc12)N1CCC(CCN2CCN(c3cccc(F)c3)CC2)CC1	1010	370	691	3800	142	
O=S(=O)(c1cncc2ccccc12)N1CCC(CCN2CCN(c3cccc(Cl)c3Cl)CC2)CC1	30	29	371	309	39	inhibition (D(2) dopamine receptor [6]): 79%; inhibition [7]: 64%; inhibition [8]: 75%; inhibition (Mus musculus [18]): inactive
O=S(=O)(c1cncc2ccccc12)N1CCC(CCN2CCN(c3ccc(Cl)c(Cl)c3)CC2)CC1	145	324	179	1040	36	
O=S(=O)(c1cccc2ncccc12)N1CCC(CCN2CCN(c3cccc(Cl)c3)CC2)CC1	76	54	197	445	37	
O=S(=O)(c1cccc2ncccc12)N1CCC(CCN2CCN(c3ccc(Cl)c(Cl)c3)CC2)CC1	121	257	336	791	52	
O=S(=O)(c1cncc2ccccc12)N1CCC(CCN2CCN(c3ccc(Cl)cc3)CC2)CC1						minimal effective dose (Mus musculus [11]): 5 mg/kg; minimal effective dose (Mus musculus [12]): 30 mg/kg; inhibition (Mus musculus [19]): Active
O=S(=O)(c1cncc2ccccc12)N1CCC(CCN2CCN(c3ccc(F)cc3)CC2)CC1	418	975	156	1860	14	
O=S(=O)(c1cccc2ncccc12)N1CCC(CCN2CCN(c3ccccc3)CC2)CC1	1240	749	646	6710	209	
